Data on 18 compounds can be found in ChEMBL document CHEMBL5500397, “Discovery of CDC42 Inhibitors with a Favorable Pharmacokinetic Profile and Anticancer In Vivo Efficacy” (J Med Chem, 2024).

Data set [1] can be described thus: Metabolic stability in mouse plasma assessed as half life at 2 uM measured after 0 to 120 mins by LC-MS/MS analysis. In kind it is ADME, cell-free. The conditions noted are these: time 0-120 min; for t1/2: 2 µM.
Data set [2] is described as follows: Cmax in male CD-1 mouse at 3 mg/kg, iv measured upto 240 mins by LC/MS/MS analysis. It is filed as ADME, organism-based. The following applies: in vivo, 4 h.
Data set [3] can be described thus: Oral bioavailability in male CD-1 mouse at 10 mg/kg measured upto 480 mins by LC-MS/MS analysis. In kind it is ADME, organism-based. The following applies: in vivo, 8 h. In short, it runs like this:
(§1)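 Mouse PK after single oral dose of 10 mg/kg; n = 3 animals per time point; plasma concentration–time profile used for observed and calculated PK parameters.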

Data set [4] is described as follows: Half life in male CD-1 mouse at 3 mg/kg, iv measured upto 240 mins by LC/MS/MS analysis. In kind it is ADME, organism-based. The conditions noted are these: in vivo, 4 h. The method, boiled down:
(§2)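 Mouse PK after single intravenous injection of 3 mg/kg; n = 3 animals per time point; plasma concentration–time profile used for observed and calculated PK parameters.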

Data set [5] is described as follows: Tmax in male CD-1 mouse at 3 mg/kg, iv measured upto 240 mins by LC/MS/MS analysis. It is filed as ADME, organism-based. The following applies: in vivo, 4 h. In short, it runs like this:
as §2

Data set [6] can be described thus: Drug concentration in male CD-1 mouse plasma at 10 mg/kg, po measured after 4 hrs by LC-MS/MS analysis. It is filed as ADME, organism-based. The method, boiled down:
as §1

A short description of data set [7]: Drug concentration in male CD-1 mouse plasma at 3 mg/kg, iv measured after 4 hrs by LC-MS/MS analysis. It is filed as ADME, organism-based. The method, boiled down:
as §2

A short description of data set [8]: Cmax in male CD-1 mouse at 10 mg/kg, po measured upto 480 mins by LC-MS/MS analysis. The following applies: in vivo, 8 h. It is filed as ADME, organism-based. In short, it runs like this: as §1
Data set [9] is described as follows: Half life in male CD-1 mouse at 10 mg/kg, po measured upto 480 mins by LC-MS/MS analysis. The following applies: in vivo, 8 h. In kind it is ADME, organism-based. In short, it runs like this:
as §1

A short description of data set [10]: Metabolic stability in mouse liver microsomes assessed as half life at […] preincubated for 15 mins followed by NADPH cofactor addition and measured after 1 hr by LC-MS/MS analysis. In kind it is ADME, Microsome. The conditions noted are these: dose 4.6 µM, time 75 min.
Data set [11] can be described thus: Drug concentration in male CD-1 mouse plasma at 10 mg/kg, po measured after 8 hrs by LC-MS/MS analysis. It is filed as ADME, organism-based. The method, boiled down: as §1

Each structure is given as a SMILES string.

In the case of `FC(F)(F)c1cccc(Nc2nc(-c3ccccc3)cc(C3CCNCC3)n2)c1`, the t1/2 in data set [1] is more than 120 min.
The same measure, in the same setting: next, `COc1cc(Nc2nc(-c3ccccc3)cc(C3CCNCC3)n2)ccn1`: more than 120 min; `c1ccc(-c2cc(Nc3ccc4cc[nH]c4c3)nc(C3CCNCC3)n2)cc1`: more than 120 min.
As to `FC(F)(F)c1cc(Nc2nc(-c3ccccc3)cc(C3CCNCC3)n2)ccn1`, the values for the maximum concentration (Cmax) in data set [2] and in [8] were 643 ng/mL and 99 ng/mL, respectively. In [3], this compound showed an F of 8%. Moreover, the t1/2 in data set [1] is on record as more than 120 min; in data set [4], 115 min; in data set [9], 91 min. For the same compound, in [5], the Tmax is given as 5 min. Besides, the concentration at 4 h in data set [6] was found to be 40 ng/mL; in data set [7], 84 ng/mL.
With `FC(F)(F)c1cccc(Nc2nc(-c3cccc4cnccc34)nc(C3CCNCC3)n2)c1`, the half-life at 2 µM in [1] is more than 120 min. In data set [10], the half-life at […] is more than 60 min.
Consider `CN(C)c1cccc(Nc2nc(-c3ccccc3)cc(C3CCNCC3)n2)c1`, for which, in [1], the t1/2 turned out to be 60 min.
Same read-out and setting: as for `Cn1ccc2ccc(Nc3cc(-c4ccccc4)nc(C4CCNCC4)n3)cc21`, the figure is more than 120 min; as for `FC(F)(F)Oc1cccc(Nc2nc(-c3ccccc3)cc(C3CCNCC3)n2)c1`, more than 120 min.
On to `COc1ccc(Nc2nc(-c3ccccc3)cc(C3CCNCC3)n2)cc1OC`, for which the maximum concentration (Cmax) in data set [2] is 320 ng/mL; in data set [8], 140 ng/mL. In [3], this compound had an F of 22%. For the same compound, the half-life at 2 µM in data set [1] is more than 120 min. In addition, the t1/2 in data set [4] is 257 min; in [9] it was 168 min. In addition, in data set [5], the time of peak concentration (Tmax) was 5 min. Also, the concentration at 4 h in [7] was determined as 74 ng/mL. Moreover, the concentration at 8 h in data set [11] was found to be 7 ng/mL.
With `COc1ccc(Nc2nc(-c3ccccc3)cc(C3CCNCC3)n2)cn1`, the t1/2 in [1] is more than 120 min.
Take `COC(=O)c1cc(Nc2nc(-c3ccccc3)cc(C3CCNCC3)n2)ccc1OC`: the t1/2 in [1] is reported as 89 min.
As to `Cn1ccc2cc(-c3nc(Nc4cccc(C(F)(F)F)c4)nc(C4CCNCC4)n3)ccc21`, in data set [1], the half-life at 2 µM is more than 120 min. Moreover, the half-life at […] in data set [10] was more than 60 min.
Consider `FC(F)(F)c1cccc(Nc2nc(-c3coc4ccccc34)nc(C3CCNCC3)n2)c1`, for which the half-life at 2 µM in data set [1] is more than 120 min. For the same compound, the half-life at […] in [10] was more than 60 min.
As for `CN(C)c1cccc(Nc2cc(-c3ccccc3)nc(C3=CCNCC3)n2)c1`, the t1/2 in data set [1] is reported as more than 120 min.
Turning to `FC(F)(F)c1cccc(Nc2nc(-c3ccc[nH]3)nc(C3CCNCC3)n2)c1`, the t1/2 in data set [1] is reported as more than 120 min.
On to `FC(F)(F)c1cccc(Nc2nc(C3=CCNCC3)nc(-c3ccsc3)n2)c1`, for which the t1/2 in data set [1] is given as more than 120 min.
`FC(F)(F)c1cccc(Nc2nc(-c3ccc4[nH]ncc4c3)nc(C3CCNCC3)n2)c1`: in [1], the half-life at 2 µM is more than 120 min. Moreover, the half-life at […] in data set [10] is more than 60 min.
Regarding `FC(F)Oc1cc(Nc2nc(-c3ccccc3)cc(C3CCNCC3)n2)ccn1`, the t1/2 in [1] is reported as more than 120 min.
